From ChEMBL document CHEMBL4689842, “EUbOPEN Chemogenomics Library wave 1” (2021)
Where “and” joins values, the source holds several entries; their conditions need not be identical. Equal entries are not always repeated.

Test system: HEK-293T
Assay: Multiplex assay against HEK293T;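 as to Population Tubulin-Different-Phenotype (%): share of the cells with healthy nuclei that show this phenotype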
Assay type: toxicity, cell-based
Conditions: human
Method in brief: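 With compound added, live cells were imaged on a CQ1 microscope at 37°C and 5% CO2; staining with Hoechst33342, BioTracker Green Microtubule Cytoskeleton Dye, MitoTracker Red and Annexin V Alexa Fluor 680 had been done at seeding. The CellPathfinder machine-learning gating scheme split cells into Hoechst high-intensity objects or normal cells, normal cells into healthy, pyknosed or fragmented nuclei, and pyknosed cells into mitotic or apoptotic. The tubulin, mitochondrial-mass and membrane-permeability phenotypes are per cents of healthy-nucleus cells.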

[1] = 12 h, 1 µM, compound concentration 1 uM, replicate 1
[2] = 12 h, 1 µM, compound concentration 1 uM, replicate 2
[3] = 12 h, 10 µM, compound concentration 10 uM, replicate 1
[4] = 12 h, 10 µM, compound concentration 10 uM, replicate 2
[5] = 24 h, 1 µM, compound concentration 1 uM, replicate 1
[6] = 24 h, 1 µM, compound concentration 1 uM, replicate 2
[7] = 24 h, 10 µM, compound concentration 10 uM, replicate 1
[8] = 24 h, 10 µM, compound concentration 10 uM, replicate 2
[9] = 48 h, 10 µM, compound concentration 10 uM, replicate 1
[10] = 48 h, 10 µM, compound concentration 10 uM, replicate 2

SMILES: CN[C@@H]1C[C@H]2O[C@@](C)([C@@H]1OC)n1c3ccccc3c3c4c(c5c6ccccc6n2c5c31)C(=O)NC4 [STAUROSPORINE]
- Population Apoptotic (%) [1]: 27%
- Population Fragmented Nuclei (%) [1]: 37%
- Population Healthy Nuclei (%) [1]: 16%
- Population Hoechst High Intensity Objects (%) [1]: 15%
- Population Membrane Permeable-Phenotype (%) [1]: 16%
- Population Mitochondria Different-Phenotype (%) [1]: 9%
- Population Mitotic Cells (%) [1]: 72%
- Population Normal (%) [1]: 84%
- Population Pyknosed Nuclei (%) [1]: 46%
- Population Tubulin-Different-Phenotype (%) [1]: 32%
- Population Apoptotic (%) [2]: 9%
- Population Fragmented Nuclei (%) [2]: 18%
- Population Healthy Nuclei (%) [2]: 35%
- Population Hoechst High Intensity Objects (%) [2]: 10%
- Population Membrane Permeable-Phenotype (%) [2]: 12%
- Population Mitochondria Different-Phenotype (%) [2]: 13%
- Population Mitotic Cells (%) [2]: 90%
- Population Normal (%) [2]: 89%
- Population Tubulin-Different-Phenotype (%) [2]: 74%
- Population Apoptotic (%) [3]: 31% and 93% and 82%
- Population Fragmented Nuclei (%) [3]: 37% and 33% and 30%
- Population Hoechst High Intensity Objects (%) [3]: 15% and 23% and 17%
- Population Membrane Permeable-Phenotype (%) [3]: 20% and 15%
- Population Normal (%) [3]: 84% and 76% and 82%
- Population Pyknosed Nuclei (%) [3]: 48% and 65% and 66%
- Population Tubulin-Different-Phenotype (%) [3]: 25% and 33% and 57%
- Population Hoechst High Intensity Objects (%) [4]: 20% and 22% and 11%
- Population Mitochondria Different-Phenotype (%) [4]: 23% and 35% and 18%
- Population Normal (%) [4]: 79% and 77% and 88%
- Population Pyknosed Nuclei (%) [4]: 52% and 55% and 35%
- Population Apoptotic (%) [5]: 48%
- Population Fragmented Nuclei (%) [5]: 35%
- Population Healthy Nuclei (%) [5]: 17%
- Population Hoechst High Intensity Objects (%) [5]: 15%
- Population Membrane Permeable-Phenotype (%) [5]: 18%
- Population Mitochondria Different-Phenotype (%) [5]: 16%
- Population Mitotic Cells (%) [5]: 51%
- Population Normal (%) [5]: 84%
- Population Pyknosed Nuclei (%) [5]: 46%
- Population Tubulin-Different-Phenotype (%) [5]: 29%
- Population Apoptotic (%) [6]: 28%
- Population Fragmented Nuclei (%) [6]: 16%
- Population Healthy Nuclei (%) [6]: 30%
- Population Hoechst High Intensity Objects (%) [6]: 14%
- Population Membrane Permeable-Phenotype (%) [6]: 10%
- Population Mitochondria Different-Phenotype (%) [6]: 25%
- Population Mitotic Cells (%) [6]: 71%
- Population Normal (%) [6]: 85%
- Population Pyknosed Nuclei (%) [6]: 52%
- Population Tubulin-Different-Phenotype (%) [6]: 73%
- Population Apoptotic (%) [7]: 58% and 87% and 91%
- Population Fragmented Nuclei (%) [7]: 37% and 33% and 27%
- Population Hoechst High Intensity Objects (%) [7]: 19% and 21% and 24%
- Population Normal (%) [7]: 80% and 75%
- Population Pyknosed Nuclei (%) [7]: 46% and 65% and 70%
- Population Fragmented Nuclei (%) [8]: 12% and 32%
- Population Hoechst High Intensity Objects (%) [8]: 13% and 29% and 22%
- Population Membrane Permeable-Phenotype (%) [8]: 12% and 14%
- Population Mitochondria Different-Phenotype (%) [8]: 25% and 57% and 62%
- Population Normal (%) [8]: 86% and 70% and 77%
- Population Pyknosed Nuclei (%) [8]: 48% and 55% and 66%
- Population Tubulin-Different-Phenotype (%) [8]: 86% and 61% and 87%
- Population Apoptotic (%) [9]: 96% and 92%
- Population Fragmented Nuclei (%) [9]: 36% and 37%
- Population Healthy Nuclei (%) [9]: 0% and 1%
- Population Hoechst High Intensity Objects (%) [9]: 22% and 19%
- Population Membrane Permeable-Phenotype (%) [9]: 0%
- Population Mitochondria Different-Phenotype (%) [9]: 100% and 80%
- Population Mitotic Cells (%) [9]: 3% and 7%
- Population Normal (%) [9]: 77% and 80%
- Population Pyknosed Nuclei (%) [9]: 62%
- Population Tubulin-Different-Phenotype (%) [9]: 100% and 60%
- Population Apoptotic (%) [10]: 97% and 93%
- Population Fragmented Nuclei (%) [10]: 23% and 21%
- Population Healthy Nuclei (%) [10]: 19% and 17%
- Population Hoechst High Intensity Objects (%) [10]: 21% and 26%
- Population Membrane Permeable-Phenotype (%) [10]: 6% and 5%
- Population Mitochondria Different-Phenotype (%) [10]: 66% and 73%
- Population Mitotic Cells (%) [10]: 2% and 6%
- Population Normal (%) [10]: 73%
- Population Pyknosed Nuclei (%) [10]: 57% and 61%
- Population Tubulin-Different-Phenotype (%) [10]: 72% and 84%

SMILES: CN1CCN(C(=O)C(C)(C)c2ccc(C(=O)Nc3cn4cc(-c5cc(C(C)(C)C)cc(C(C)(C)C)c5)ccc4n3)cc2)CC1 [T3-CLK-N]
- Population Apoptotic (%) [1]: 14%
- Population Fragmented Nuclei (%) [1]: 15%
- Population Healthy Nuclei (%) [1]: 58%
- Population Hoechst High Intensity Objects (%) [1]: 12%
- Population Membrane Permeable-Phenotype (%) [1]: 5%
- Population Mitochondria Different-Phenotype (%) [1]: 7%
- Population Mitotic Cells (%) [1]: 85%
- Population Normal (%) [1]: 87%
- Population Pyknosed Nuclei (%) [1]: 25%
- Population Tubulin-Different-Phenotype (%) [1]: 9%
- Total Cell Count [1]: 642
- Population Apoptotic (%) [2]: 10%
- Population Fragmented Nuclei (%) [2]: 6%
- Population Healthy Nuclei (%) [2]: 84%
- Population Hoechst High Intensity Objects (%) [2]: 2%
- Population Membrane Permeable-Phenotype (%) [2]: 4%
- Population Mitochondria Different-Phenotype (%) [2]: 13%
- Population Mitotic Cells (%) [2]: 89%
- Population Normal (%) [2]: 97%
- Population Pyknosed Nuclei (%) [2]: 9%
- Population Tubulin-Different-Phenotype (%) [2]: 21%
- Total Cell Count [2]: 1407
- Population Apoptotic (%) [3]: 21%
- Population Fragmented Nuclei (%) [3]: 16%
- Population Healthy Nuclei (%) [3]: 46%
- Population Hoechst High Intensity Objects (%) [3]: 18%
- Population Membrane Permeable-Phenotype (%) [3]: 11%
- Population Mitochondria Different-Phenotype (%) [3]: 13%
- Population Mitotic Cells (%) [3]: 78%
- Population Normal (%) [3]: 81%
- Population Pyknosed Nuclei (%) [3]: 36%
- Population Tubulin-Different-Phenotype (%) [3]: 30%
- Total Cell Count [3]: 631
- Population Apoptotic (%) [4]: 23%
- Population Fragmented Nuclei (%) [4]: 3%
- Population Healthy Nuclei (%) [4]: 80%
- Population Hoechst High Intensity Objects (%) [4]: 4%
- Population Membrane Permeable-Phenotype (%) [4]: 4%
- Population Mitochondria Different-Phenotype (%) [4]: 26%
- Population Mitotic Cells (%) [4]: 76%
- Population Normal (%) [4]: 95%
- Population Pyknosed Nuclei (%) [4]: 15%
- Population Tubulin-Different-Phenotype (%) [4]: 63%
- Total Cell Count [4]: 884
- Population Apoptotic (%) [5]: 16%
- Population Fragmented Nuclei (%) [5]: 12%
- Population Healthy Nuclei (%) [5]: 76%
- Population Hoechst High Intensity Objects (%) [5]: 10%
- Population Membrane Permeable-Phenotype (%) [5]: 14%
- Population Mitochondria Different-Phenotype (%) [5]: 5%
- Population Mitotic Cells (%) [5]: 83%
- Population Normal (%) [5]: 89%
- Population Pyknosed Nuclei (%) [5]: 10%
- Population Tubulin-Different-Phenotype (%) [5]: 19%
- Total Cell Count [5]: 686
- Population Apoptotic (%) [6]: 4%
- Population Fragmented Nuclei (%) [6]: 10%
- Population Healthy Nuclei (%) [6]: 84%
- Population Hoechst High Intensity Objects (%) [6]: 4%
- Population Membrane Permeable-Phenotype (%) [6]: 9%
- Population Mitochondria Different-Phenotype (%) [6]: 8%
- Population Mitotic Cells (%) [6]: 95%
- Population Normal (%) [6]: 95%
- Population Pyknosed Nuclei (%) [6]: 5%
- Population Tubulin-Different-Phenotype (%) [6]: 40%
- Total Cell Count [6]: 1792
- Population Apoptotic (%) [7]: 27%
- Population Fragmented Nuclei (%) [7]: 20%
- Population Healthy Nuclei (%) [7]: 46%
- Population Hoechst High Intensity Objects (%) [7]: 21%
- Population Membrane Permeable-Phenotype (%) [7]: 8%
- Population Mitochondria Different-Phenotype (%) [7]: 23%
- Population Mitotic Cells (%) [7]: 72%
- Population Normal (%) [7]: 78%
- Population Pyknosed Nuclei (%) [7]: 33%
- Population Tubulin-Different-Phenotype (%) [7]: 56%
- Total Cell Count [7]: 614
- Population Apoptotic (%) [8]: 17%
- Population Fragmented Nuclei (%) [8]: 4%
- Population Healthy Nuclei (%) [8]: 88%
- Population Hoechst High Intensity Objects (%) [8]: 3%
- Population Membrane Permeable-Phenotype (%) [8]: 7%
- Population Mitochondria Different-Phenotype (%) [8]: 37%
- Population Mitotic Cells (%) [8]: 82%
- Population Normal (%) [8]: 96%
- Population Pyknosed Nuclei (%) [8]: 6%
- Population Tubulin-Different-Phenotype (%) [8]: 82%
- Total Cell Count [8]: 947
